Results gathered from unrelated publications.
Protocols differ between the studies behind these lines.
Cell line: MCF7
Effect on: cell growth or viability

C[C@@H]1CC[C@@H]([C@](C)(O)Cn2cnc3ccccc32)[C@H](OCc2ccccc2)C1 — inhibition (MTT; 10 µM, 72 h): 51%
Cc1ccc(-c2cc(-c3c(Cl)cccc3Cl)c3c(=O)[nH]c(=O)[nH]c3n2)cc1 — IC50 (MTT; 48 h): 39 µM
CCOC(=O)c1nn(-c2cccc(Cl)c2)/c(=N/N=C(\C)c2ccc(NC(=O)c3ccccc3)cc2)s1 — viability (MTT; 0.312 µM): 6.34%
CC(=NNC(=O)c1ccccc1O)c1ccc(Nc2nnc(-c3ccc(Cl)cc3)c3ccccc23)cc1 — viability (MTT; 1.25 µM, 24 h): 90.3%
CC(=O)Nc1ccc(/C(C)=N/N=c2\sc(C(C)=O)nn2-c2ccc(C)cc2)cc1 — viability (MTT; 5 µM): 21.2%
C[C@@H]1CC[C@@H]([C@@](O)(CNCc2ccccc2)COCc2ccccc2)[C@H](OCc2ccccc2)C1 — inhibition (MTT; 10 µM, 72 h): 94.8%
CCOC(=O)c1nn(-c2cccc(Cl)c2)/c(=N/N=C(\C)c2ccc(NC(=O)c3ccc(Cl)cc3)cc2)s1 — viability (MTT; 2.5 µM): 3.54%
COc1cc2ncnc(Nc3ccc4c(c3)/C(=C/c3cccc(Cl)c3)C(=O)N4C)c2cc1OC — IC50 (MTT): 4.62 µM
O=C(Nc1ccc(Oc2nnc(-c3ccc(Cl)cc3)c3ccccc23)cc1)c1cccc([N+](=O)[O-])c1 — cell death (MTT; 0.312 µM): 83%
C[C@@H]1CC[C@@H]([C@](O)(CNCc2ccc(F)cc2)COCc2ccc(F)cc2)[C@H](OCc2ccc(F)cc2)C1 — inhibition (MTT; 10 µM, 72 h): 93.7%
CC(=NNC(=O)c1ccc(N)cc1)c1ccc(Nc2nnc(-c3ccc(Cl)cc3)c3ccccc23)cc1 — cell death (MTT; 1.25 µM): 85.9%
COc1ccc(CNC[C@@](C)(O)[C@@H]2CC[C@@H](C)C[C@H]2OCc2ccccc2)cc1 — inhibition (MTT; 30 µM, 72 h): 97%
CC(=O)Nc1ccc(Oc2nnc(-c3ccc(Cl)cc3)c3ccccc23)cc1 — cell death (MTT; 2.5 µM): 94.2%
CC(=O)c1c(C)c2cnc(Nc3ccc(N4CCNCC4)cn3)nc2n(C2CCCC2)c1=O — EC50 (5 days): 0.0383 µM
C[C@@H]1CC[C@@H]([C@](O)(CNCc2ccccc2)COCc2ccc(F)cc2)[C@H](OCc2ccc(F)cc2)C1 — inhibition (MTT; 30 µM, 72 h): 100%
CC(=O)c1nn(-c2ccc(C)cc2)/c(=N/N=C(\C)c2ccc(NC(=O)c3ccccc3)cc2)s1 — viability (MTT; 1.25 µM): 5.3%
CC(=NNC(=O)c1ccccc1Br)c1ccc(Nc2nnc(-c3ccc(Cl)cc3)c3ccccc23)cc1 — cell death (MTT; 0.312 µM): 6.55%
C[C@@H]1CC[C@@H]([C@](C)(O)CNCc2ccccc2F)[C@H](OCc2ccccc2)C1 — inhibition (MTT; 10 µM, 72 h): 39%
O=C(Nc1ccccc1)Nc1ccc(Oc2nnc(-c3ccc(Cl)cc3)c3ccccc23)cc1 — viability (MTT; 0.312 µM, 24 h): 11.3%
CC(=O)c1nn(-c2ccccc2Cl)/c(=N/N=C(\C)c2ccc(NC(=O)c3ccccc3)cc2)s1 — viability (MTT; 1.25 µM): 6.34%
